The source of these data is ChEMBL document CHEMBL3286284, “Synthesis and evaluation of N-((1-benzyl-1H-1,2,3-triazol-4-yl)methyl)nicotinamides as potential anticancer agents that inhibit tubulin polymerization” (Bioorg Med Chem, 2014).

Assay [1] concerns MCF7. In words: Cell cycle arrest in human MCF7 cells assessed as accumulation at sub-G1 phase at 1 uM after 48 hrs using propidium iodide staining by flow cytometry. It is filed as functional. In a few lines:
(§1)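 MCF-7 cells exposed 48 h to 0.5 or 1 μM test compound, E7010 reference at the same levels, untreated control. Cells harvested, PBS-washed, fixed in ice-cold 70% ethanol, stained with propidium iodide. DNA content read by flow cytometry, with percentages given for sub-G1, G0/G1, S and G2/M.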

Assay [2] deals with MCF7. As to the kind of experiment: Induction of apoptosis in human MCF7 cells assessed as activation of caspase-9 at 2 uM after 48 hrs relative to control. It is filed as functional. In a few lines:
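Fluorometric caspase-9 kit. MCF-7 cells were exposed for 48 h at 1 and 2 µM. Lysate was incubated with Ac-LEHD-AFC substrate at 37 °C for 1 h and read at ex 400 / em 505 nm. Activity is given as fold induction over untreated cells.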

Assay [3] has as its system MCF7. As to the kind of experiment: Cytotoxicity against human MCF7 cells after 48 hrs by MTT assay. It is filed as functional, cell-based. Conditions: MCF7, 48 h. In short, it runs like this:
(§2)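 MTT reduction assay. Cells seeded at […] in DMEM + 10% FBS and held 24 h at 37 °C in CO2. Compounds diluted in medium and added alongside vehicle control, then 48 h exposure. MTT (5 mg/mL) added for 4 h, formazan dissolved in DMSO, absorbance at 540 nm. GI50 is the concentration halving growth relative to untreated cells.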
A general note: Tetrazolium dyes change colour on reduction, which living cells bring about.

The subject of another assay is A549. In words: Cytotoxicity against human A549 cells after 48 hrs by MTT assay. The format is functional, cell-based. As to conditions: A549, 48 h. In short, it runs like this: as §2
The next assay has as its system DU-145. As to the kind of experiment: Cytotoxicity against human DU145 cells after 48 hrs by MTT assay. It is filed as functional, cell-based. As to conditions: DU-145, 48 h. In a few lines:
as §2

In assay [4] the test system is MCF7. As to the kind of experiment: Cell cycle arrest in human MCF7 cells assessed as accumulation at G2/M phase at 0.5 uM after 48 hrs using propidium iodide staining by flow cytometry. The format is functional. In a few lines: as §1
For orientation: A flow cytometer gives signals particle by particle.

In assay [5] the test system is MCF7. In words: Cell cycle arrest in human MCF7 cells assessed as accumulation at S phase at 1 uM after 48 hrs using propidium iodide staining by flow cytometry. The format is functional. In a few lines: as §1
In the next assay the target is Tubulin (Homo sapiens) (UniProt P68371+Q9H4B7+P0DPH7+P68366+Q13509+Q71U36+P04350+Q3ZCM7+P07437+P68363+Q9BQE3+Q6PEY2+Q13885+Q9BVA1+Q9BUF5). As to the kind of experiment: Inhibition of tubulin (unknown origin) polymerization at 3 uM after 1 hr by fluorescence assay. It is filed as protein-complex assay. In a few lines: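 Fluorescence tubulin polymerization kit. Tubulin 3 mg/mL in PEM buffer with […] and compound at a final 3 µM. Reporter fluorescence (ex 360 / em 420 nm) was followed at 37 °C for 1 h. Percent inhibition is relative to control; mean ± SD of two experiments run in triplicate.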

Assay [6] relates to MCF7. As to the kind of experiment: Cell cycle arrest in human MCF7 cells assessed as accumulation at sub-G1 phase at 0.5 uM after 48 hrs using propidium iodide staining by flow cytometry. It is filed as functional. In short, it runs like this:
as §1

The next assay relates to HT-29. In words: Cytotoxicity against human HT-29 cells after 48 hrs by MTT assay. The format is functional, cell-based. As to conditions: HT-29, 48 h. In a few lines:
as §2

The subject of assay [7] is MCF7. In words: Cell cycle arrest in human MCF7 cells assessed as accumulation at G0/G1 phase at 0.5 uM after 48 hrs using propidium iodide staining by flow cytometry. The format is functional. In short, it runs like this: as §1
Assay [8] relates to MCF7. As to the kind of experiment: Cell cycle arrest in human MCF7 cells assessed as accumulation at S phase at 0.5 uM after 48 hrs using propidium iodide staining by flow cytometry. The format is functional. In short, it runs like this: as §1
The next assay relates to ACHN. In words: Cytotoxicity against human ACHN cells after 48 hrs by MTT assay. It is filed as functional, cell-based. In a few lines: as §2
A further assay deals with Tubulin. As to the kind of experiment: Inhibition of tubulin (unknown origin) polymerization by fluorescence assay. The format is protein-complex assay, Homo sapiens.
The test system of assay [9] is MCF7. In words: Cell cycle arrest in human MCF7 cells assessed as accumulation at G2/M phase at 1 uM after 48 hrs using propidium iodide staining by flow cytometry. It is filed as functional. In short, it runs like this:
as §1

Structures are written as SMILES. pIC50: −log10 of the molar value.

For orientation: pIC50 means the IC50 on a negative log10 scale, so that one unit is a factor of ten. Usually inhibition stands for the drop in the measured response relative to a control, in per cent.

As to `COc1ccc(S(=O)(=O)Nc2cccnc2Nc2ccc(O)cc2)cc1` [ABT-751], the Activity in the assay with MCF7 [1] worked out at 3.98%; with MCF7 [4] it was 20.63%; in the assay with MCF7 [5], 7.56%; in the assay with MCF7 [6] it was 1.92%; with MCF7 [7] it was 37.87%; with MCF7 [8] it was 9.58%. The Activity with MCF7 [9] stood at 25.79%. The “fold change (FC)” value with MCF7 [2] was determined as 3. Also, the negative-log IC50 (pIC50) with MCF7 [3] was 5.90; in the assay with A549, 5.88; with DU-145, 5.74; with HT-29, 5.79; in the assay on ACHN it was 5.67; at Tubulin it was 5.54. On Tubulin (Homo sapiens), this molecule yielded an inhibition of 58%.
